Laboratory results: ChEMBL document CHEMBL4196128 (ACS Med Chem Lett, 2018)

Tests used:
[1] = Volume of distribution at steady state in Beagle dog at 3 mg/kg, iv; format: ADME, organism-based, Canis lupus familiaris; conditions: in vivo, read-out: Vdss
Procedure, shortened: (§1)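 Intravenous dosing in male CD1 mice (10 mg/kg, n = 30), Sprague–Dawley rats (3 mg/kg, n = 3), beagle dogs (3 mg/kg, n = 3) and cynomolgus monkeys (1 mg/kg, n = 3). Vehicle was aqueous 20% hydroxypropyl-β-cyclodextrin. Mean residence time and steady-state volume of distribution were taken from plasma concentration–time profiles as mean parameters.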

Cytochrome P450 2C8 = biological target: T1, Cytochrome P450 2C8 (Homo sapiens, UniProt P10632); experiment: Inhibition of CYP2C8 (unknown origin) preincubated followed by substrate addition; format: ADME
T1 sequence (P10632 whole entry): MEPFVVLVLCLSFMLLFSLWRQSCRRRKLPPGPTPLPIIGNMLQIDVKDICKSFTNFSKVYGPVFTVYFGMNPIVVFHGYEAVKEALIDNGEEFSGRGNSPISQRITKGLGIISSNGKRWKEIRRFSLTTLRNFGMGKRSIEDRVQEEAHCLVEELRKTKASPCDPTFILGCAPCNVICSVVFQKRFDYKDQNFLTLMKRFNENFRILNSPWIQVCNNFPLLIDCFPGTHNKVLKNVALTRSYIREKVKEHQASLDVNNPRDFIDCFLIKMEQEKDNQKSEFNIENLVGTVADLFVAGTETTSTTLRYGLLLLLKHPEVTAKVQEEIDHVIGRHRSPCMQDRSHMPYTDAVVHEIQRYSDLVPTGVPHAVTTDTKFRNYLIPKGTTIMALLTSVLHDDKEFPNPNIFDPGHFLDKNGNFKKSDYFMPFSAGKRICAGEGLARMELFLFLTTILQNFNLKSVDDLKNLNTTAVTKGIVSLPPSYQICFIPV

[2] = Protein binding in human plasma at 10 uM; format: ADME, cell-free; conditions: read-out: PPB
COLO 205 [3] = experiment: Antiproliferative activity against human COLO205 cells harboring BRAF V600E/D mutant measured after 4 days; format: functional, cell-based; conditions: COLO 205, 96 h
Caspase (Homo sapiens) = Caspase (Homo sapiens) (UniProt P49662+P55211+P42574+P51878+P55212+P55210+Q14790+P29466+P42575+Q92851+P31944+Q6UXS9); experiment: Activation of caspase (unknown origin); format: protein assay
[4] = Apparent permeability across basolateral to apical side in human Caco2 cells; format: ADME, cell-based; conditions: Caco-2, read-out: permeability
[5] = Protein binding in dog plasma at 10 uM; format: ADME, cell-free, Canis lupus familiaris; conditions: read-out: PPB
Cytochrome P450 3A4 [6] = biological target: T2, Cytochrome P450 3A4 (Homo sapiens, UniProt P08684); experiment: Inhibition of CYP3A4 (unknown origin) preincubated followed by substrate addition; format: ADME
COLO 205 [7] = experiment: Antitumor activity against human COLO205 cells xenografted in nude mouse assessed as tumor growth inhibition at 20 mg/kg, po bid measured after 28 days relative to control; format: functional; conditions: COLO 205, po, 672 h, read-out: TGI
Procedure, shortened: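 Female nude mice carrying Colo-205 human colon tumor xenografts were randomized to oral dosing twice daily at 20, 40 or 60 mg/kg, or to vehicle. After 28 days of treatment, tumor growth inhibition or tumor regression was assessed relative to vehicle control, with P-value testing.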

Cytochrome P450 2C9 = Cytochrome P450 2C9 (Homo sapiens, UniProt P11712); experiment: Inhibition of CYP2C9 (unknown origin) co-incubated with substrate; format: ADME
Cavia porcellus [8] = experiment: Cardiotoxicity in telemetered guinea pig assessed as changes in PR interval at 30 to 100 mg/kg; format: toxicity, organism-based; conditions: in vivo
Procedure, shortened: (§2)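 Telemetered guinea pigs were exposed at 30 and 100 mg/kg. Electrocardiographic PR, QRS and QT/QTc intervals were monitored for changes related to the test article, and exposure was referenced to total Cmax.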

Cytochrome P450 2C19 = Cytochrome P450 2C19 (Homo sapiens, UniProt P33261); experiment: Inhibition of CYP2C19 (unknown origin) preincubated followed by substrate addition; format: ADME
[9] = Tmax in monkey at 10 mg/kg, po; conditions: cynomolgus monkey, in vivo
[10] = biological target: T3, Mitogen-activated protein kinase; ERK1/ERK2 (Homo sapiens) (UniProt P27361+P28482); experiment: Inhibition of ERK1/2 phosphorylation in human A2058 cells at 30 nM after 24 hrs by Western blot analysis relative to control; format: cell-based
Procedure, shortened: (§3)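 A2058 melanoma cells were treated across a compound dose range. pERK1/2 and pRSK levels were detected by Western blot analysis.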

[11] = biological target: T3, Mitogen-activated protein kinase; ERK1/ERK2 (Homo sapiens); experiment: Inhibition of ERK1/2 in human A2058 cells assessed as reduction in RSK phosphorylation after 24 hrs by Western blot analysis; format: cell-based; procedure, shortened: as §3
[12] = Tmax in CD1 mouse at 30 mg/kg, po; format: ADME, organism-based; conditions: in vivo
Procedure, shortened: (§4)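 Oral dosing in male CD1 mice (30 mg/kg, n = 27), Sprague–Dawley rats (10 mg/kg, n = 3), beagle dogs (30 mg/kg, n = 3) and cynomolgus monkeys (10 mg/kg, n = 3). Mean Tmax was read from plasma concentration–time data. Bioavailability was derived from oral AUC(0–∞) compared with intravenous AUC.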

[13] = Half life in CD1 mouse at 10 mg/kg, iv; format: ADME, organism-based; conditions: in vivo
Procedure, shortened: (§5)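 The compound was given intravenously as an aqueous solution in 20% hydroxypropyl-β-cyclodextrin. Animals were male CD1 mice (10 mg/kg, n = 30), Sprague–Dawley rats (3 mg/kg, n = 3), beagle dogs (3 mg/kg, n = 3) and cynomolgus monkeys (1 mg/kg, n = 3). Plasma concentration–time data gave mean AUC(0–∞), half-life, mean residence time, clearance and Vd,ss.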

[14] = Volume of distribution at steady state in CD1 mouse at 10 mg/kg, iv; format: ADME, organism-based; conditions: in vivo, read-out: Vdss; procedure, shortened: as §1
Cytochrome P450 3A4 [15] = biological target: T2, Cytochrome P450 3A4; experiment: Inhibition of CYP3A4 (unknown origin) co-incubated with substrate; format: ADME
[16] = Volume of distribution at steady state in Sprague-Dawley rat at 3 mg/kg, iv; format: ADME, organism-based; conditions: in vivo, read-out: Vdss; procedure, shortened: as §1
[17] = Mean residence time in monkey at 1 mg/kg, iv; conditions: cynomolgus monkey, in vivo
hERG (KCNH2) [18] = biological target: T4, hERG (KCNH2) (Homo sapiens, UniProt Q12809); experiment: Inhibition of human ERG at 5 mg/ml by binding assay relative to control; design: dose or concentration left out as unconfirmed
[19] = Half life in Beagle dog at 3 mg/kg, iv; format: ADME, organism-based, Canis lupus familiaris; conditions: in vivo; procedure, shortened: as §5
hERG (KCNH2) [20] = biological target: T4, hERG (KCNH2); experiment: Inhibition of human ERG at 600 nM by voltage clamp method relative to control
[21] = biological target: T3, Mitogen-activated protein kinase; ERK1/ERK2 (Homo sapiens); experiment: Inhibition of ERK1/2 phosphorylation in human A2058 cells after 24 hrs by Western blot analysis; format: cell-based; procedure, shortened: as §3
hERG (KCNH2) [22] = biological target: T4, hERG (KCNH2); experiment: Inhibition of human ERG at 10 uM by IonWork assay relative to control
[23] = Oral bioavailability in monkey at 10 mg/kg; conditions: cynomolgus monkey, in vivo
[24] = Oral bioavailability in Sprague-Dawley rat at 10 mg/kg; format: ADME, organism-based; conditions: in vivo; procedure, shortened: as §4
Cavia porcellus [25] = experiment: Cardiotoxicity in telemetered guinea pig assessed as changes in QTc interval at 30 to 100 mg/kg; format: toxicity, organism-based; conditions: in vivo; procedure, shortened: as §2
[26] = Protein binding in monkey plasma at 10 uM; format: ADME, cell-free, Macaca mulatta; conditions: rhesus monkey, read-out: PPB
Cytochrome P450 2D6 = Cytochrome P450 2D6 (Homo sapiens, UniProt P10635); experiment: Inhibition of CYP2D6 (unknown origin) preincubated followed by substrate addition; format: ADME
Chain of Cytochrome P450 2D6 (P10635 whole entry): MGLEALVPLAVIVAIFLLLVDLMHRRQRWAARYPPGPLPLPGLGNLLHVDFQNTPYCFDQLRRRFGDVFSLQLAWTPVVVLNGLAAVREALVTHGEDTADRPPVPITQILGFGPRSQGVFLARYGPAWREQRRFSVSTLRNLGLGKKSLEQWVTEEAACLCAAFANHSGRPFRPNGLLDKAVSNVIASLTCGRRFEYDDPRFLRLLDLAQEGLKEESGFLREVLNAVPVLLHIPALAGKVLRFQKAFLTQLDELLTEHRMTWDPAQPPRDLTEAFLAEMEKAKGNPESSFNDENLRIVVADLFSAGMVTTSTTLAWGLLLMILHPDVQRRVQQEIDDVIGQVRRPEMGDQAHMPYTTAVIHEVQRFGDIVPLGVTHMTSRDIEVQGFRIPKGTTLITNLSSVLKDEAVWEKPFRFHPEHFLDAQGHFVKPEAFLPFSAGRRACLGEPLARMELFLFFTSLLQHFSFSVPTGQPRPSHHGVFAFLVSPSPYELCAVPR

T3 sequence (P27361 whole entry, looked up): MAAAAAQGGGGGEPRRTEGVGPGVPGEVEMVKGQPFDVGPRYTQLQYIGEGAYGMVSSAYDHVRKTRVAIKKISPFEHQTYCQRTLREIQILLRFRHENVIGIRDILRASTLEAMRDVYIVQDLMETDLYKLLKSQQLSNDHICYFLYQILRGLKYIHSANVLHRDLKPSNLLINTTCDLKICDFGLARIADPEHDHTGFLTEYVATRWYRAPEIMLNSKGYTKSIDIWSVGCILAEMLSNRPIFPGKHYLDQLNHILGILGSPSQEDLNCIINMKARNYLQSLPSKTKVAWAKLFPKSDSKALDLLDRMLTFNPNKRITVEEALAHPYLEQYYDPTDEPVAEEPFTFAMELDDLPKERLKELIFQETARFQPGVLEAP
T3 sequence (P28482 whole entry, looked up): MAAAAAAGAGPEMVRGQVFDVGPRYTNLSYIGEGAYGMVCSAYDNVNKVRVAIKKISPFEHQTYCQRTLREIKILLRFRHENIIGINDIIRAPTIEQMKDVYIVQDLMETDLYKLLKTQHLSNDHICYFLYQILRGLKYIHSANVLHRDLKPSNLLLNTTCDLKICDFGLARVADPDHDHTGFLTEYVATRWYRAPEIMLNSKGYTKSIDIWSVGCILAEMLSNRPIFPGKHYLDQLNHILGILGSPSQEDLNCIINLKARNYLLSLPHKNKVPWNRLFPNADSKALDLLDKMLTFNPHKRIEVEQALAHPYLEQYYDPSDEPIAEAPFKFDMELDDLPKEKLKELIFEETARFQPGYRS
T4 sequence (Q12809 whole entry): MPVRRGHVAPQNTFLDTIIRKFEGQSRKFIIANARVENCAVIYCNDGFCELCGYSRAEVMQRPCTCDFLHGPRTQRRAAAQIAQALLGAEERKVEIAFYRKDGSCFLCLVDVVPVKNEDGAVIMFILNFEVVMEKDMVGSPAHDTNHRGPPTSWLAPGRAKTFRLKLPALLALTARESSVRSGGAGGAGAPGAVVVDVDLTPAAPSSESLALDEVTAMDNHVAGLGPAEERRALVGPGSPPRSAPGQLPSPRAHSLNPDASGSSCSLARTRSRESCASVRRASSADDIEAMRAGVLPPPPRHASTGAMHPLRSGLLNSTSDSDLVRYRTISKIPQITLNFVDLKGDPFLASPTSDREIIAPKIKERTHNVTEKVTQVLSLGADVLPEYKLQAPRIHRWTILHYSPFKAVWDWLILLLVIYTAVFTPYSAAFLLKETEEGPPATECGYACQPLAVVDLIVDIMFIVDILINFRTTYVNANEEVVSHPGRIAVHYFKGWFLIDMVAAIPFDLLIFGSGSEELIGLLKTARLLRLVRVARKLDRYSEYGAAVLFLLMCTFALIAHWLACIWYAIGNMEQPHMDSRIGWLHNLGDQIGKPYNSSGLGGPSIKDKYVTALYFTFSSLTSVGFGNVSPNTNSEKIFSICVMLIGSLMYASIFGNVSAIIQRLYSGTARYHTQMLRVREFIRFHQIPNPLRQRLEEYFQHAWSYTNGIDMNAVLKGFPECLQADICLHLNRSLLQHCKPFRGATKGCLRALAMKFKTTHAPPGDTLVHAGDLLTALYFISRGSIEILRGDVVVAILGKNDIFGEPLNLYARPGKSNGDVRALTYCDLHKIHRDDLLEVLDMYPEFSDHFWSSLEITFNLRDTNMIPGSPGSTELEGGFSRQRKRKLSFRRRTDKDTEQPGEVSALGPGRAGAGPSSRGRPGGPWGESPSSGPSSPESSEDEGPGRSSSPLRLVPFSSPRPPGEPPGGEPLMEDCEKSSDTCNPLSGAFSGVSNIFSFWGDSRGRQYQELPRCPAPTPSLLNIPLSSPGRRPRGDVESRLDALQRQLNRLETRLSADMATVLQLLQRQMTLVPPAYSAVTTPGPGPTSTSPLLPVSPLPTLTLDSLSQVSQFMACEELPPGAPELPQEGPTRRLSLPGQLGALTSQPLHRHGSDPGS
T2 sequence (P08684 whole entry): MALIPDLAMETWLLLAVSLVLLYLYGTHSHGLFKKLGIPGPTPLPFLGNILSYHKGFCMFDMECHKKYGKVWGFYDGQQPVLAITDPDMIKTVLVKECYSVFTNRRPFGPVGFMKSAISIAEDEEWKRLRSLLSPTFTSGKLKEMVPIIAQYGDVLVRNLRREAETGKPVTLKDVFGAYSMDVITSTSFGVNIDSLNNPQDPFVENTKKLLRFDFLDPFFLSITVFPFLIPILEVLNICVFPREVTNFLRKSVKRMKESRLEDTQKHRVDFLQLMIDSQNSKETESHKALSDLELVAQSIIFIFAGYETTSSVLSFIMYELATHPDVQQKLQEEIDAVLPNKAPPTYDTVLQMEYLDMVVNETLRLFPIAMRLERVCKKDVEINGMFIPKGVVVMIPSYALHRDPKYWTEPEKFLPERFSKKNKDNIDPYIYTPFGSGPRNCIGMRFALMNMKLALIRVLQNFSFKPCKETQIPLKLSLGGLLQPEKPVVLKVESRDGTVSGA
Chain of Cytochrome P450 2C19 (P33261 whole entry): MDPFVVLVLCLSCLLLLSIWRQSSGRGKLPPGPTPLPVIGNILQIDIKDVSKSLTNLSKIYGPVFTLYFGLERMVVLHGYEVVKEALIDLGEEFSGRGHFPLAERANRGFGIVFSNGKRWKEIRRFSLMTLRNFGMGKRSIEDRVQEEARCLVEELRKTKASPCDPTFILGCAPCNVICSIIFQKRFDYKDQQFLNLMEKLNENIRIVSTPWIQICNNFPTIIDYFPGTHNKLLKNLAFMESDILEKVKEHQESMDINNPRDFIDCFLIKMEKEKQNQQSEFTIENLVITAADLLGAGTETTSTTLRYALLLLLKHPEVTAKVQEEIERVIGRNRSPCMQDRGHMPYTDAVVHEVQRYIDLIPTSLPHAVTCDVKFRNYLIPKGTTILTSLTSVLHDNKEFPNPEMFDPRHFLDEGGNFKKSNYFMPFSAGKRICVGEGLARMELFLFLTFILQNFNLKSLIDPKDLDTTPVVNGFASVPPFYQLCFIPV
Chain of Cytochrome P450 2C9 (P11712 whole entry): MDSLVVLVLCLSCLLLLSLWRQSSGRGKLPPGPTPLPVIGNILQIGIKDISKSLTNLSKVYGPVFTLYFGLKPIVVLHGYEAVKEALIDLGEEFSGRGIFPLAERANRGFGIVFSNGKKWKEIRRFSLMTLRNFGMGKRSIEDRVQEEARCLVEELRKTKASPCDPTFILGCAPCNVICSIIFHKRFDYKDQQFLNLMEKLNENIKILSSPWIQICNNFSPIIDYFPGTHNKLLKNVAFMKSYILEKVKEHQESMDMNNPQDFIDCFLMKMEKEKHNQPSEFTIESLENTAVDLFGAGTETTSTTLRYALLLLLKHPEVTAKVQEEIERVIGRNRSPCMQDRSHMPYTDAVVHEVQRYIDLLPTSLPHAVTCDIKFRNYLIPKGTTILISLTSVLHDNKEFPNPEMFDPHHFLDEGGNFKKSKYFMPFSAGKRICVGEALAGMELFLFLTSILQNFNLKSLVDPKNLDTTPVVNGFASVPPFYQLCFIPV

In the case of CS[C@@]1(C(=O)Nc2ccc3[nH]nc(-c4ccc(OC(C)C)nc4)c3c2)CCN(CC(=O)N2CC=C(c3ccc(-c4ncn(C)n4)cc3)CC2)C1 [MK-8353], the Vd [1] is reported as 0.9 L/kg, the IC50 (Cytochrome P450 2C8) is reported as 3500 nM and the fraction unbound at 10 µM [2] is reported as < 0.01. For the same compound, the IC50 (COLO 205 [3]) was 23 nM, the Activity (Caspase (Homo sapiens)) was 185 nM and the Papp B→A [4] was 40 ×10⁻⁶ cm/s. For the same compound, the fraction unbound at 10 µM [5] was < 0.01, the IC50 (Cytochrome P450 3A4 [6]) was 1700 nM and the inhibition in vivo at 20 mg/kg (COLO 205 [7]) was 37%. For the same compound, the IC50 (Cytochrome P450 2C9) was > 5000 nM, the Activity (Cavia porcellus [8]) was “Non-Toxic” and the “inhibition (INH)” value (Cytochrome P450 2C19) was “Not Active”. For the same compound, the Tmax [9] was 1.4 h, the inhibition [10] was 100% and the inhibition [11] was “Dose-dependent effect”. The Tmax [12] was 1 h, the half-life [13] was 1.8 h and the Vd [14] was 3.3 L/kg. For the same compound, the IC50 (Cytochrome P450 3A4 [15]) was > 5000 nM, the Vd [16] was 0.1 L/kg and the MRT [17] was 1.9 h. For the same compound, the inhibition (hERG (KCNH2) [18]) was 6%, the half-life [19] was 2.8 h and the inhibition at 0.6 µM (hERG (KCNH2) [20]) was 16%. The inhibition [21] was “Dose-dependent effect”, the inhibition at 10 µM (hERG (KCNH2) [22]) was -0.2% and the bioavailability [23] was 2%. For the same compound, the bioavailability [24] was 50%, the Activity (Cavia porcellus [25]) was “Non-Toxic” and the fraction unbound at 10 µM [26] was < 0.01. The “inhibition (INH)” value (Cytochrome P450 2D6) was “Not Active”.
